The text below walks through data of ChEMBL document CHEMBL4118248, “Small Molecule Proprotein Convertase Subtilisin/Kexin Type 9 (PCSK9) Inhibitors: Hit to Lead Optimization of Systemic Agents” (J Med Chem, 2018).

A word on the logD: it is lipophilicity at a set pH, counting ionised and neutral species. As usually defined, the Ki is the equilibrium dissociation constant of an inhibitor or competing ligand from its target. One may read the IC50 as the concentration needed to halve the response being measured. As usually defined, the Papp is the rate of passage across a membrane or cell layer, normalised by area and donor concentration. By fraction unbound is commonly meant free concentration divided by total concentration.

The nature of data set [1]: Lipophilicity, log D of the compound by shake flask method. Type of data set: physicochemical. Particulars: octanol/water. The essentials:
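LogD measured by the shake-flask method.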

Data set [2] is described as follows: Intrinsic clearance in human liver microsomes. The settings on record: read-out: CLH. The class given is ADME, microsome.
Data set [3] addresses T1, Voltage-gated inwardly rectifying potassium channel KCNH2 (Homo sapiens, UniProt Q12809). In words: Inhibition of dofetilide binding to human ERG by fluorescence polarization assay. (In general: Polarisation of emitted light reports the rotation of a fluorescent probe.)
For data set [4], the target named is T1, Voltage-gated inwardly rectifying potassium channel KCNH2. In words: Inhibition of human ERG by patch clamp method.
In data set [5] the target is 80S Ribosome. The data set is described as follows: Binding affinity to 80S ribosome in human HuH7 cells assessed as inhibition of PCSK9 mRNA translation after overnight incubation by ELISA. The class given is cell-based. The settings on record: huh-7. The essentials:
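Huh7 cells kept in high-glucose DMEM, 10% BSA-free FBS, 2 mM L-glutamine, pen/strep at 37 °C, 5% CO2. Plated 7,500/well with compound or vehicle and incubated overnight (16-20 h). Secreted PCSK9 in the medium read by AlphaLISA: two antibodies to different mature-PCSK9 epitopes, biotinylated antibody 3 nM final, acceptor beads 10 µg/mL, 0.5 h rt; streptavidin donor beads 40 µg/mL, 1 h rt.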
In general terms: In an ELISA, binding on a coated surface is turned into a signal by an enzyme label.

The next data set has as its system Bone marrow cell. The data set is described as follows: Cytotoxicity against rat bone marrow cells assessed as reduction in cell viability after 72 hrs by CellTiter-Glo assay. Type of data set: cell-based. For orientation: ATP-based viability assays read luminescence as a measure of living cells.
Another data set deals with Rattus norvegicus. In words: In vivo drugmetabolism in rat assessed as (R)-N-(3-Chloropyridin-2-yl)-4-(6-(methylamino)pyrazin-2-yl)-N-(piperidin-3-yl)benzamide formation. The class given is ADME, organism-based.
In another data set the test system is Rhesus monkey. In words: In vivo drugmetabolism in non-human primate assessed as (R)-N-(3-Chloropyridin-2-yl)-4-(6-(methylamino)pyrazin-2-yl)-N-(piperidin-3-yl)benzamide formation. Type of data set: ADME, organism-based, Macaca mulatta.
Data set [6] can be described thus: Intrinsic clearance in rat liver microsomes. The class given is ADME, microsome. Particulars: read-out: CLH.
The target in data set [7] is 80S Ribosome. The data set is described as follows: Binding affinity to 80S ribosome in human HuH7 cells harboring pCMV-truncated human PCSK9 (1 to 152 residues)-proLuc assessed as inhibition of PCSK9 mRNA translation after overnight incubation by luciferase reporter gene assay. The class given is cell-based. The settings on record: huh-7. The essentials: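 Huh7 cells stably carry human PCSK9 prodomain (aa 1-152) fused to firefly luciferase (aa 2-550) in pcDNA3.1, kept under 900 µg/mL Geneticin. Plated 10,000/well in phenol red-free DMEM/10% FBS and left 4 h, then compound added (top final 20 µM, 0.5% DMSO). Incubated overnight at 37 °C, luminescence read with SteadyGlo.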

Data set [8] is described as follows: Selectivity index, ratio of IC50 for cytotoxicity against rat bone marrow cells to IC50 for 80S ribosome in human HuH7 cells harboring pCMV-truncated human PCSK9 (1 to 152 residues)-proLuc. Type of data set: toxicity, cell-based. Particulars: read-out: Ratio IC50.
A short description of data set [9]: Apparent permeability in RRCK cells. The settings on record: dog, MDCK. The class given is ADME, cell-based, Canis lupus familiaris, MDCKII-LE. The essentials:
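Passive permeability measured in RRCK cells, a modified Madin-Darby canine kidney line; Papp reported in 10^-6 cm/s.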

A short description of data set [10]: Permeability from apical to basolateral side in MDCK cells harboring MDR1. Type of data set: ADME, cell-based, Canis lupus familiaris. The settings on record: dog, read-out: permeability. A digest of the protocol: (§1)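 Bidirectional permeability across MDR1-transfected MDCK monolayers, apical-to-basolateral and basolateral-to-apical; Papp reported in 10^-6 cm/s.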

The nature of data set [11]: Permeability from basolateral to apical side in MDCK cells harboring MDR1. Type of data set: ADME, cell-based, Canis lupus familiaris. Particulars: dog, read-out: permeability. The essentials:
as §1

The target in another data set is T2, Cytochrome P450 1A2 (Homo sapiens, UniProt P05177).
T2 sequence (P05177 whole entry): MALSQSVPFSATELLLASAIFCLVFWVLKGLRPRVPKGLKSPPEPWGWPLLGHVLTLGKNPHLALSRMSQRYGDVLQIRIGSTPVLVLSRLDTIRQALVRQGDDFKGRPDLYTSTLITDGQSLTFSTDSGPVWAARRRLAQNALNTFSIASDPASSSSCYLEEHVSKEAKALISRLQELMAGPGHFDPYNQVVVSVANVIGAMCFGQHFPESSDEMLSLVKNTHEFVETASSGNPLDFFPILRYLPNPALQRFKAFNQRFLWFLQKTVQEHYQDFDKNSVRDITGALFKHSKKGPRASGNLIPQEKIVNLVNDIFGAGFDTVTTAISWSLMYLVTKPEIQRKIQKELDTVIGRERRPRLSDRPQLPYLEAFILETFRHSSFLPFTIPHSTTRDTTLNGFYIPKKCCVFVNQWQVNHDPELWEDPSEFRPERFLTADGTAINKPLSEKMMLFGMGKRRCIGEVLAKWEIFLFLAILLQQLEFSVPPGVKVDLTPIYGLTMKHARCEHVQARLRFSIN
The data set is described as follows: Inhibition of CYP1A2 (unknown origin). The class given is ADME. The essentials:
(§2)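 Inhibition of CYP1A2, 2D6, 2C9 and 3A4 reported as IC50, or as percent inhibition at 3 µM.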

The next data set concerns the target Cytochrome P450 2D6 (Homo sapiens, UniProt P10635). In words: Inhibition of CYP2D6 (unknown origin). The class given is ADME. A digest of the protocol:
as §2

Another data set has as its target Cytochrome P450 2C9 (Homo sapiens, UniProt P11712). In words: Inhibition of CYP2C9 (unknown origin). Type of data set: ADME. A digest of the protocol:
as §2

The target in a further data set is Cytochrome P450 3A4 (Homo sapiens, UniProt P08684). The data set is described as follows: Inhibition of CYP3A4 (unknown origin). The class given is ADME. A digest of the protocol: as §2
Data set [12] is described as follows: Fraction unbound in rat plasma. The class given is ADME, cell-free. A digest of the protocol:
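Unbound fraction measured in rat plasma.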

T1 sequence (Q12809 whole entry): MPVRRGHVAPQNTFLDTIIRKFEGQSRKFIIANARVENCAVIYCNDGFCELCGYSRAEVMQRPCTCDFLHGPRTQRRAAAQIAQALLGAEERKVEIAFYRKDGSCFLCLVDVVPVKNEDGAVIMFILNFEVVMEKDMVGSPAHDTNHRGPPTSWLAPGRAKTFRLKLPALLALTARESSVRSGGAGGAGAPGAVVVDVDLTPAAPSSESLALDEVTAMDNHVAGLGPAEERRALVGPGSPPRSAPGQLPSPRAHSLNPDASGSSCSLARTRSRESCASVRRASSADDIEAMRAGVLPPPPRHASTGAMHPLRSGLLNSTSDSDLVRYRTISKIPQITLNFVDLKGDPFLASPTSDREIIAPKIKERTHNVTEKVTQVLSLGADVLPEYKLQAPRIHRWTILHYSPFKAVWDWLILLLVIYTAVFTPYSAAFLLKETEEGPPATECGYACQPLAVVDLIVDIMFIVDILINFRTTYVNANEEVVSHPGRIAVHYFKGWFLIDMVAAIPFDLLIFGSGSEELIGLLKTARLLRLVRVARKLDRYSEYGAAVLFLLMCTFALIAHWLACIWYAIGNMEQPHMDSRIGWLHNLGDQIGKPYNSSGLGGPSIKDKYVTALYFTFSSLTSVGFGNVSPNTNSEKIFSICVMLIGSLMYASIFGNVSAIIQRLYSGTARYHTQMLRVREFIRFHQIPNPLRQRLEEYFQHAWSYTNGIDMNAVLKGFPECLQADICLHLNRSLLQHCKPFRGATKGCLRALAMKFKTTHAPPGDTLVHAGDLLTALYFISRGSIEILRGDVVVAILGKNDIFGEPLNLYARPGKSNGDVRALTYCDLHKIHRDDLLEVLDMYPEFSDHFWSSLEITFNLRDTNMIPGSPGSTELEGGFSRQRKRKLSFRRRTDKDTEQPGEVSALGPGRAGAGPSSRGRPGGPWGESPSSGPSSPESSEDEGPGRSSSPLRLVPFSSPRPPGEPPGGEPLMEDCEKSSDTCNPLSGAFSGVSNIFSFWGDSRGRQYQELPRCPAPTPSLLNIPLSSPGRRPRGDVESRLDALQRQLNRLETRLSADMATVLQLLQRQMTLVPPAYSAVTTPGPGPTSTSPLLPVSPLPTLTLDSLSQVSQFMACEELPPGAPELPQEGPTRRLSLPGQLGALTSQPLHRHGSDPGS
Chain of Cytochrome P450 2D6 (P10635 whole entry): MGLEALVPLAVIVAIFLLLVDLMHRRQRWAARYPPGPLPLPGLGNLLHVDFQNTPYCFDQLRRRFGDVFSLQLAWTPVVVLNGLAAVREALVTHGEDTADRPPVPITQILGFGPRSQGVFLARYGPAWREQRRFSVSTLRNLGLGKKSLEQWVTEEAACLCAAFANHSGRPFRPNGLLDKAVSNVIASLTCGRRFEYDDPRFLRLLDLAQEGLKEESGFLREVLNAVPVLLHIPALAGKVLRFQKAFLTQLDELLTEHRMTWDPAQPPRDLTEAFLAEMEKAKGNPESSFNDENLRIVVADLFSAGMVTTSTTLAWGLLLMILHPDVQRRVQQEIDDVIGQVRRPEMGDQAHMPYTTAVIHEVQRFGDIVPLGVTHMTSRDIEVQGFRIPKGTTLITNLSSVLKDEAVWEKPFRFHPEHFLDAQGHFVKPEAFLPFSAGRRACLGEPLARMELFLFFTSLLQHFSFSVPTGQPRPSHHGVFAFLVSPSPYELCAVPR
Chain of Cytochrome P450 2C9 (P11712 whole entry): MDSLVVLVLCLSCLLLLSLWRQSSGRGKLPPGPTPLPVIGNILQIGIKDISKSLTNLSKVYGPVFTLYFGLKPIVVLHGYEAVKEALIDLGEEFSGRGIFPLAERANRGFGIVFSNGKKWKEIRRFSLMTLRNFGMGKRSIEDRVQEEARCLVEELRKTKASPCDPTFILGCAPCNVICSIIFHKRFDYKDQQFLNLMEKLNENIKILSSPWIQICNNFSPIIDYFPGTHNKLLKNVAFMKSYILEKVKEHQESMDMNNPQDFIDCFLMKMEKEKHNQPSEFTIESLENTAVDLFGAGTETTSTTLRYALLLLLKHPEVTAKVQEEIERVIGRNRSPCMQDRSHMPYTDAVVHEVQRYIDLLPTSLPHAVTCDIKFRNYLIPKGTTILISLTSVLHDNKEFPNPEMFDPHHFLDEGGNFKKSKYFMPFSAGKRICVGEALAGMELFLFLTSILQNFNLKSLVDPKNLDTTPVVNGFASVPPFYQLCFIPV
Chain of Cytochrome P450 3A4 (P08684 whole entry): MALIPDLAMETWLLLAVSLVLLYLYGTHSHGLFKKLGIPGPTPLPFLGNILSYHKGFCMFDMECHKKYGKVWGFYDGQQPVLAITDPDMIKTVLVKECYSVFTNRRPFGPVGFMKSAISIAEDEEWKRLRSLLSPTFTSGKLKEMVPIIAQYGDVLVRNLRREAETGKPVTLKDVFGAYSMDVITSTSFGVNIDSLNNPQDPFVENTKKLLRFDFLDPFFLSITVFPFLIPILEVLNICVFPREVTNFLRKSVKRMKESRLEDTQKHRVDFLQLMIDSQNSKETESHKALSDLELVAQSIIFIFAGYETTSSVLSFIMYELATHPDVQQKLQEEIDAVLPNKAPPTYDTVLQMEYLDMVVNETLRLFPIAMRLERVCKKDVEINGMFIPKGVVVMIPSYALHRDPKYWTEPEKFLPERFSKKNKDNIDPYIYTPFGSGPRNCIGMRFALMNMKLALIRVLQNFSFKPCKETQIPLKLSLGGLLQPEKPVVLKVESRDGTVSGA

As for `CN(C)c1cncc(-c2ccc(C(=O)N(c3ncccc3Cl)[C@@H]3CCCNC3)cc2)n1`, the logD in [1] was determined as 1.37. In data set [2], the microsomal CLint was determined as 18.2 µL/min/mg. Moreover, the affinity in data set [3] corresponds to a Ki of 14.1 µM. Moreover, the IC50 in data set [4] was 43.2 µM; on 80S Ribosome [5], 2970 nM; in the data set with Bone marrow cell, 30.1 µM. In addition, the Drug metabolism entry in the data set with Rattus norvegicus is “Metabolite_Detected”; in the data set on Rhesus monkey, “Metabolite_Notdetected”.
In [1], `Cc1ccc2nnn(-c3ccc(C(=O)N(c4ncccc4Cl)[C@@H]4CCCNC4)cc3)c2n1` showed a logD of 1.2. For the same compound, the results for the microsomal CLint in [6] and in [2] were 38.5 µL/min/mg and 9 µL/min/mg, respectively. The figures for the IC50 on 80S Ribosome [7], at 80S Ribosome [5] and in the data set with Bone marrow cell were 450 nM, 900 nM and 1 µM, respectively. The compound also had a Ki in [3] of 34 µM. Also, the selectivity ratio in data set [8] was found to be 2.
On to `Cc1cncc(-c2ccc(C(=O)N(c3ncccc3Cl)[C@@H]3CCCNC3)cc2)n1`, for which the logD in data set [1] fell in the range of 0.8 to 1.37. In addition, in [9], the Papp stood at 10.5 ×10⁻⁶ cm/s. In data set [2], the microsomal CLint was < 8 µL/min/mg. In data set [3], this compound yielded a Ki of 38.2 µM. Also, in [10], the Papp A→B stood at 0.7 ×10⁻⁶ cm/s. In addition, the Papp B→A in [11] amounted to 20 ×10⁻⁶ cm/s. The IC50 is > 30 µM on Cytochrome P450 1A2; > 30 µM on Cytochrome P450 2D6; > 30 µM against Cytochrome P450 2C9; > 30 µM against Cytochrome P450 3A4; 59.8 µM in data set [4]; 2820 nM on 80S Ribosome [5]. For the same compound, in the data set on Bone marrow cell, the IC50 was 43.7 µM. In data set [12], this compound returned a fraction unbound of 0.41.
